ChEMBL document CHEMBL1156239, “Synthesis, anticonvulsant and antimicrobial activities of some new 2-acetylnaphthalene derivatives” (Bioorg Med Chem, 2010)
In brackets after ≈: the same amount, converted by molar mass. Activity calls are given as the source filed them. No cut-off for these calls is given here.

What was measured:
Enterococcus faecalis = experiment: Antibacterial activity against Enterococcus faecalis ATCC 29212 after 24 hrs by broth microdilution method; assay type: functional; conditions: ATCC 29212, 24 h
Procedure, shortened: (§1)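 Broth microdilution in Mueller Hinton broth; compound stocks in DMSO, diluted into test medium. Plates incubated at 35 °C and read visually after 24 h. MIC taken as lowest concentration preventing visible growth. Ampicillin reference.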

Mus musculus [1] = experiment: Anticonvulsant activity in CF1 mouse assessed as inhibition of maximal electroshock-induced seizures at 30 mg/kg, ip after 4 hrs; assay type: functional, organism-based; parameters: dose 30 mg/kg
Procedure, shortened: (§2)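 Male albino CF#1 mice (18–25.5 g), compound suspended in 0.5% methylcellulose, given ip 0.5 h or 4 h before test. Eyes treated with 0.5% tetracaine HCl in saline; corneal-type MES at 60 Hz, 50 mA for 0.2 s; protection scored as animals protected/tested.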

Mus musculus [2] = experiment: Neurotoxicity in CF1 mouse at 30 mg/kg, ip after 4 hrs by rotarod test; assay type: toxicity, organism-based; parameters: dose 30 mg/kg, route intraperitoneal; conditions: in vivo
Procedure, shortened: (§3)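 Male albino CF#1 mice (18–25.5 g) dosed ip with compound suspended in 0.5% methylcellulose, 0.5 h or 4 h before testing; neurotoxicity assessed by rotarod, scored as number toxic/number tested.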

Candida parapsilosis = experiment: Antifungal activity against Candida parapsilosis ATCC 22019 after 48 hrs by broth microdilution method; assay type: functional; conditions: Lodderomyces parapsilosis, ATCC 22019, 48 h
Mus musculus [3] = experiment: Anticonvulsant activity in CF1 mouse assessed as inhibition of maximal electroshock-induced seizures at 100 mg/kg, ip after 0.5 hrs; assay type: functional, organism-based; parameters: dose 100 mg/kg; procedure, shortened: as §2
Mus musculus [4] = experiment: Neurotoxicity in CF1 mouse at 100 mg/kg, ip after 0.5 hrs by rotarod test; assay type: toxicity, organism-based; parameters: dose 100 mg/kg, route intraperitoneal; conditions: in vivo; procedure, shortened: as §3
Mus musculus [5] = experiment: Neurotoxicity in CF1 mouse at 30 mg/kg, ip after 0.5 hrs by rotarod test; assay type: toxicity, organism-based; parameters: dose 30 mg/kg, route intraperitoneal; conditions: in vivo; procedure, shortened: as §3
Pseudomonas aeruginosa = experiment: Antibacterial activity against Pseudomonas aeruginosa ATCC 27853 after 24 hrs by broth microdilution method; assay type: functional; conditions: ATCC 27853, 24 h; procedure, shortened: as §1
Mus musculus [6] = experiment: Anticonvulsant activity in CF1 mouse assessed as inhibition of maximal electroshock-induced seizures at 30 mg/kg, ip after 0.5 hrs; assay type: functional, organism-based; parameters: dose 30 mg/kg; procedure, shortened: as §2
Mus musculus [7] = experiment: Anticonvulsant activity in CF1 mouse assessed as inhibition of maximal electroshock-induced seizures at 300 mg/kg, ip after 4 hrs; assay type: functional, organism-based; parameters: dose 300 mg/kg; procedure, shortened: as §2
Mus musculus [8] = experiment: Anticonvulsant activity in CF1 mouse assessed as inhibition of maximal electroshock-induced seizures at 100 mg/kg, ip after 4 hrs; assay type: functional, organism-based; parameters: dose 100 mg/kg; procedure, shortened: as §2
Mus musculus [9] = experiment: Anticonvulsant activity in CF1 mouse assessed as inhibition of maximal electroshock-induced seizures at 300 mg/kg, ip after 0.5 hrs; assay type: functional, organism-based; parameters: dose 300 mg/kg; procedure, shortened: as §2
Escherichia coli = experiment: Antibacterial activity against Escherichia coli ATCC 25922 after 24 hrs by broth microdilution method; assay type: functional; conditions: ATCC 25922, 24 h; procedure, shortened: as §1
Staphylococcus aureus = experiment: Antibacterial activity against Staphylococcus aureus ATCC 25923 after 24 hrs by broth microdilution method; assay type: functional; conditions: ATCC 25923, 24 h; procedure, shortened: as §1
Mus musculus [10] = experiment: Neurotoxicity in CF1 mouse at 300 mg/kg, ip after 4 hrs by rotarod test; assay type: toxicity, organism-based; parameters: dose 300 mg/kg, route intraperitoneal; conditions: in vivo; procedure, shortened: as §3
Pichia kudriavzevii = experiment: Antifungal activity against Candida krusei ATCC 6258 after 48 hrs by broth microdilution method; assay type: functional; conditions: ATCC 6258, 48 h
Mus musculus [11] = experiment: Neurotoxicity in CF1 mouse at 100 mg/kg, ip after 4 hrs by rotarod test; assay type: toxicity, organism-based; parameters: dose 100 mg/kg, route intraperitoneal; conditions: in vivo; procedure, shortened: as §3
Mus musculus [12] = experiment: Neurotoxicity in CF1 mouse at 300 mg/kg, ip after 0.5 hrs by rotarod test; assay type: toxicity, organism-based; parameters: dose 300 mg/kg, route intraperitoneal; conditions: in vivo; procedure, shortened: as §3
Mus musculus [13] = experiment: Neurotoxicity in CF1 mouse assessed as ability to grasp rotarod at 300 mg/kg, ip after 0.5 hrs by rotarod test; assay type: toxicity, organism-based; parameters: dose 300 mg/kg, route intraperitoneal; conditions: in vivo; procedure, shortened: as §3
Mus musculus [14] = experiment: Anticonvulsant activity in CF1 mouse assessed as inhibition of maximal electroshock-induced […] seizures at 300 mg/kg, ip after 0.5 hrs; assay type: functional, organism-based; parameters: dose 300 mg/kg; procedure, shortened: as §2
Mus musculus [15] = experiment: Neurotoxicity in CF1 mouse assessed as hyperactivity at 300 mg/kg, ip after 0.5 hrs by rotarod test; assay type: toxicity, organism-based; parameters: dose 300 mg/kg, route intraperitoneal; conditions: in vivo
Mus musculus [16] = experiment: Neurotoxicity in CF1 mouse assessed as mortality at 300 mg/kg, ip after 4 hrs by rotarod test; assay type: toxicity, organism-based; parameters: dose 300 mg/kg, route intraperitoneal; conditions: in vivo
Procedure, shortened: (§4)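 Male albino CF#1 mice (18–25.5 g), free access to food and water except during testing, under NINDS Anticonvulsant Screening Program procedures. Compounds were suspended in 0.5% methylcellulose and given ip. Neurotoxicity was scored by rotarod 0.5 h and 4 h after dosing, at screening doses of 30, 100 or 300 mg/kg. Results are reported as affected/tested animals.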

Mus musculus [17] = experiment: Neurotoxicity in CF1 mouse assessed as ability to grasp rotarod at 300 mg/kg, ip after 4 hrs by rotarod test; assay type: toxicity, organism-based; parameters: dose 300 mg/kg, route intraperitoneal; conditions: in vivo; procedure, shortened: as §4

| SMILES | MIC (Enterococcus faecalis) | inhibition (Mus musculus [1]) | Activity (Mus musculus [2]) | MIC (Candida parapsilosis) | inhibition (Mus musculus [3]) | Activity (Mus musculus [4]) | Activity (Mus musculus [5]) | MIC (Pseudomonas aeruginosa) | inhibition (Mus musculus [6]) | inhibition (Mus musculus [7]) | inhibition (Mus musculus [8]) | inhibition (Mus musculus [9]) | MIC (Escherichia coli) | MIC (Staphylococcus aureus) | Activity (Mus musculus [10]) | MIC (Pichia kudriavzevii) | Activity (Mus musculus [11]) | Activity (Mus musculus [12]) | also measured |
| --- | --- | --- | --- | --- | --- | --- | --- | --- | --- | --- | --- | --- | --- | --- | --- | --- | --- | --- | --- |
| Oc1c(C(O)Cn2ccnc2)ccc2ccccc12 (stereo unspecified) | 256 µg/mL (≈ 1010 µM) | inactive | Non-toxic | 512 µg/mL (≈ 2010 µM) | inactive | Non-toxic | Non-toxic | > 1020 µg/mL | inactive | inactive | inactive | inactive | > 1020 µg/mL | 512 µg/mL (≈ 2010 µM) | Non-toxic | 512 µg/mL (≈ 2010 µM) | Non-toxic |  |  |
| O=C(Cn1ccnc1)c1ccc2ccccc2c1O | 64 µg/mL (≈ 254 µM) | inactive | Non-toxic | 32 µg/mL (≈ 127 µM) | inactive | Non-toxic | Non-toxic | > 1020 µg/mL | inactive | Active | inactive | Active | 1020 µg/mL (≈ 4060 µM) | 64 µg/mL (≈ 254 µM) | Non-toxic | 64 µg/mL (≈ 254 µM) | Non-toxic |  |  |
| CC(C)(C)OC(=O)NCCCC(=O)OC(Cn1ccnc1)c1ccc2ccccc2c1 (stereo unspecified) | 128 µg/mL (≈ 302 µM) | inactive | Non-toxic | > 1020 µg/mL | Active |  | Non-toxic | > 1020 µg/mL | inactive | Active | inactive | Active | > 1020 µg/mL | 16 µg/mL (≈ 37.8 µM) | Non-toxic | > 1020 µg/mL | Non-toxic |  |  |
| C/C(=N\CCCC(=O)O)c1ccc2ccccc2c1O |  | inactive | Non-toxic |  | inactive | Non-toxic | Non-toxic |  | inactive | inactive | inactive | inactive |  |  | Non-toxic |  | Non-toxic | Toxic |  |
| CC1(C)S[C@@H]2[C@H](NC(=O)[C@H](N)c3ccccc3)C(=O)N2[C@H]1C(=O)O [AMPICILLIN] | 2 µg/mL (≈ 5.72 µM) |  |  |  |  |  |  |  |  |  |  |  | 8 µg/mL (≈ 22.9 µM) | 1 µg/mL (≈ 2.86 µM) |  |  |  |  |  |
| OC(Cn1cncn1)(Cn1cncn1)c1ccc(F)cc1F [FLUCONAZOLE] |  |  |  | 8 µg/mL (≈ 26.1 µM) |  |  |  |  |  |  |  |  |  |  |  | 64 µg/mL (≈ 209 µM) |  |  |  |
| CC(C)CC(=O)OC(C)c1ccc2ccccc2c1 (stereo unspecified) |  | inactive | Non-toxic |  | inactive | Non-toxic | Non-toxic |  | inactive | inactive | inactive | inactive |  |  | Non-toxic |  | Non-toxic | Non-toxic |  |
| CCCC(=O)OC(Cn1ccnc1)c1ccc2ccccc2c1 (stereo unspecified) | 128 µg/mL (≈ 415 µM) | inactive | Non-toxic | 64 µg/mL (≈ 208 µM) | Active |  | Non-toxic | > 1020 µg/mL | inactive | Active | inactive |  | > 1020 µg/mL | 8 µg/mL (≈ 25.9 µM) | Non-toxic | 256 µg/mL (≈ 830 µM) | Non-toxic |  | Activity (Mus musculus [13]): Toxic; inhibition (Mus musculus [14]): Active |
| CCCC(CCC)C(=O)OC(C)c1ccc2ccccc2c1 (stereo unspecified) |  | inactive | Non-toxic |  | inactive | Non-toxic | Non-toxic |  | inactive | inactive | inactive | inactive |  |  | Non-toxic |  | Non-toxic | Non-toxic |  |
| CCCCC(=O)OC(C)c1ccc2ccccc2c1 (stereo unspecified) |  | inactive | Non-toxic |  | inactive | Non-toxic | Non-toxic |  | inactive | inactive | inactive | inactive |  |  | Non-toxic |  | Non-toxic | Non-toxic |  |
| CCCCC(=O)OC(Cn1ccnc1)c1ccc2ccccc2c1 (stereo unspecified) | 32 µg/mL (≈ 99.3 µM) | inactive | Non-toxic | 128 µg/mL (≈ 397 µM) | Active | Non-toxic | Non-toxic | > 1020 µg/mL | Active |  |  | Active | > 1020 µg/mL | 8 µg/mL (≈ 24.8 µM) | Toxic | 128 µg/mL (≈ 397 µM) | Non-toxic |  | Activity (Mus musculus [15]): Toxic; Activity (Mus musculus [16]): Toxic; Activity (Mus musculus [17]): Toxic |
| O=C(OC(Cn1ccnc1)c1ccc2ccccc2c1)c1ccc(Cl)cc1 (stereo unspecified) | 128 µg/mL (≈ 340 µM) | inactive | Non-toxic | 512 µg/mL (≈ 1360 µM) | inactive | Non-toxic | Non-toxic | 1020 µg/mL (≈ 2720 µM) | inactive | inactive | inactive | Active | 1020 µg/mL (≈ 2720 µM) | 32 µg/mL (≈ 84.9 µM) | Non-toxic | 512 µg/mL (≈ 1360 µM) | Non-toxic |  |  |
| CC(OC(=O)CCCNC(=O)OC(C)(C)C)c1ccc2ccccc2c1 (stereo unspecified) |  | inactive | Non-toxic |  | inactive |  | Non-toxic |  | inactive | inactive | inactive | inactive |  |  | Non-toxic |  | Non-toxic | Non-toxic |  |
